Assay [1] deals with Radical scavenging activity. Description: Antioxidant activity assessed as DPPH free radical scavenging activity by TLC […] assay. The format is functional. An outline of the steps:
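Compounds were dissolved in DMSO at 2.0 mg/mL and 4.0 μg of each was spotted onto scored silica gel GF TLC plates. Residual DMSO was removed under vacuum. Plates were sprayed with 0.2% (w/v) DPPH in MeOH and radical scavenging was judged visually 30 min after spraying.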
On the technique in general: The DPPH test is a chemical assay of radical scavenging.

Another assay relates to HL-60. The assay can be described thus: Antioxidant activity against TPA-induced ROS production in human HL60 cells by 2',7'-dichlorodihydrofluorescein diacetate cellular-based assay. The format is functional, cell-based. An outline of the steps: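 HL-60 cells (1 × 10^6 cells/mL) in RPMI 1640 with 10% FBS and antibiotics, 37 °C, 5% CO2. Cells were pretreated 30 min with a range of test concentrations, then stimulated 30 min with 100 ng/mL TPA, then given DCFH-DA (5 μg/mL) for 15 min. DCF fluorescence was read at 530 nm, and percent inhibition was calculated against TPA-treated controls without test material.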

Broadly, the IC50 is the point on the concentration scale where inhibition reaches its midpoint. A higher IC50 goes with a need for much substance.

Calls of active or inactive are those of the source. The rule behind the calls is not given here.

In the case of `CC(=O)OC/C=C(\OC(C)=O)C(C)=O`, in assay [1], the result was inactive. The compound further gave an IC50 in the assay on HL-60 (Homo sapiens, HL-60) of 49 µM.
As to `OCc1cc(Br)c(O)c(O)c1Cc1ccc(O)c(Br)c1` [AVRAINVILLEOL], the outcome in assay [1] was Active. The compound further had an IC50 with HL-60 (Homo sapiens, HL-60) of 6.1 µM.
With `COc1c(OC)c(O)c2c(=O)c(C)c(/C=C/c3cc(O)cc(O)c3)oc2c1OC` [HORMOTHAMNIONE], the IC50 in the assay with HL-60 (Homo sapiens, HL-60) is greater than 31 µM.
In the assay with HL-60 (Homo sapiens, HL-60), `CCC(C)CC(C(=O)N/C=C\c1c[nH]c2ccccc12)N(C)Cc1ccc(O)cc1` (stereo not given) [ARAGILAMIDE] yielded an IC50 of 11 µM.
Regarding `Cc1ccc([C@@H](C)CCCC(C)(C)O)c(O)c1`, the outcome in the assay with HL-60 was inactive.
Regarding `O=C1C(C2=C3c4ccccc4NC3/C(=C\c3ccc(O)cc3)C2=O)=C2C(=Nc3ccccc32)/C1=C\c1ccc(O)cc1` (stereo not given) [SCYTONEMIN], the IC50 in the assay with HL-60 (Homo sapiens, HL-60) is greater than 23 µM.
On to `CC1(C)CCC[C@]2(C)[C@H]3C=C4C=C(O)C(=O)C=C4O[C@@]3(C)CC[C@@H]12` [PUUPEHENONE], for which the outcome in assay [1] was Active. In the assay with HL-60 (Homo sapiens, HL-60), this compound registered an IC50 of 27 µM.
For VITAMIN E [listing 1 of 2 here], half-maximal inhibition with HL-60 (hl-60) (IC50) required 255 µM.
In the case of `CC(C)=CCC/C(C)=C/Cc1cc(O)c(Br)cc1O` [CYMOPOL], the result in assay [1] was Active. Also, the IC50 in the assay on HL-60 (Homo sapiens, HL-60) turned out to be 4 µM.
On the same counts, the results for `COc1c(OC)c(O)c2c(=O)c(C)c(/C=C/c3cc(OC(C)=O)cc(OC(C)=O)c3)oc2c1OC` [HORMOTHAMNIONE DIACETATE] are “inactive” and 18.3 µM.
Consider `O=C1O[C@H]([C@@H](O)CO)C(O)=C1O` [ASCORBIC ACID], for which the outcome in assay [1] was Active. In the assay with HL-60 (Homo sapiens, HL-60), the IC50 was determined as 9.7 µM.
For VITAMIN E [listing 2 of 2 here], in assay [1], the result was Active.
Consider `C/C(=C\Cc1cc(O)c(Br)cc1O)CCCC(C)(C)O`, for which the result in assay [1] was Active. This compound also yielded an IC50 in the assay on HL-60 (Homo sapiens, HL-60) greater than 14.6 µM.
For the compound `COc1cc2ccnc3c2c(c1OC)NC=C3` [AAPTAMINE], the outcome in assay [1] was Active. In the assay with HL-60 (Homo sapiens, HL-60), this compound displayed an IC50 greater than 55 µM.
On the same counts, the results for `COc1cc2ccnc3c2c(c1O)N(C)C=C3` [ISOAAPTAMINE] are “Active” and greater than 55 µM.
The compound `CC(C)=CCC[C@H](C)c1ccc(C)cc1O` returned an IC50 with HL-60 (Homo sapiens, HL-60) of 209 µM.

Source of the values: ChEMBL document CHEMBL1159380, “Marine natural products as novel antioxidant prototypes” (J Nat Prod, 2003).
